The list is not random: actives were taken first. Their share in the collection is about 9.8%.
PMI act – activators of human phosphomannose isomerase; P34949; purified human PMI, coupled resazurin fluorescence, 20 min; active compounds read high; 1 = vehicle control, 0 substrate-free wells; activation factor at 20 µM; actives 0.005% (n = 190,000);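 active = activation factor of 2 or more at 20 µM, relative to plate controls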
PMI act satM6P – PMI (human) activation, high substrate. P34949. coupled PMI enzyme assay, resazurin fluorescence, 20 min; active compounds read high; 1 = untreated enzyme, 0 = substrate-free blank. activation factor at 20 µM. actives 0.34% (n = 190,000);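 active = activation factor of 2 or more at 20 µM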
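Test system: human phosphomannose isomerase with PGI, G6PDH, diaphorase coupling enzymes; amount: 15 ng/mL PMI; incubation: enzyme reaction with compound 20 min at room temperature; technique: resorufin fluorescence (Ex 544/Em 590 nm) from resazurin via diaphorase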
L major viab – Leishmania major promastigote growth inhibition; Leishmania major promastigotes, resazurin fluorescence viability; inhibition, % at 10 µM; actives 9% (n = 200,000); AID 1063; in the data active = inhibition above about 50%;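 also: promastigotes grown with compound for 44 hours at 28 °C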
WT yeast gro inh – growth inhibition of WT yeast, mitochondrial fusion screen. actives 2.1% (n = 190,000). inhibition, % at 10 µM. AID 1362. mitochondrial fusion phenotypic screen, WT strain; in the data active = inhibition above about 58%; tested in S. cerevisiae
m-calpain inh – blocks pig calpain II enzyme activity; purified calpain II, fluorogenic peptide substrate, 30 min; inhibition, % at 16 µM; actives 0.37% (n = 220,000); AID 1236;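 active = inhibition above about 50%, limit read from the data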
Rad51 HR inh – Rad51 (human) homologous recombination inhibition | hRad51 DNA strand exchange, fluorescence dequenching | inhibition, % at 10 µM | actives 0.085% (n = 200,000) | AID 1385;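 active = inhibition above 40% at the single screening dose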;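 also: 0% = DMSO control wells and 100% = blanks with heterologous ssDNA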
Target sequence (Q06609 whole entry, looked up): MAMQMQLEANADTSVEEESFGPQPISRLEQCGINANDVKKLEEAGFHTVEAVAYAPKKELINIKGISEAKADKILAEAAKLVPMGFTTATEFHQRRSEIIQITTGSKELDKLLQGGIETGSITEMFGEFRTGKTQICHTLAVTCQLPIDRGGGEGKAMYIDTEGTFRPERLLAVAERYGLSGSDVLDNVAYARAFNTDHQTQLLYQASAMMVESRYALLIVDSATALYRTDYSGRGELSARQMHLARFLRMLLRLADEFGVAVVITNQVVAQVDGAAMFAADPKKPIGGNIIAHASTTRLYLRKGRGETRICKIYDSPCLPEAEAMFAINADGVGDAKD
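Test system: preformed human Rad51 ssDNA filaments; also added: Donor/quencher-labelled 47-bp dsDNA substrate; doses: 10 µM final, single point; times: 37 °C 15-min filament assembly, 30-min compound preincubation, 15-min exchange; detection: FRET fluorescence dequenching, excitation 485 nm, emission 520 nm; read-out basis: Fluorescence-based percent inhibition, control- and blank-normalised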
* hit, by the source's call; x = no result given.

SMILES	PMI act	PMI act satM6P	L major viab	WT yeast gro inh	m-calpain inh	Rad51 HR inh
CC(=O)Nc1cc(C(=O)c2ccccc2)ccc1N1CCOCC1	1	1	1.4	8.8	-3.1	-4.3
Cc1ccc(S(=O)(=O)Nc2ccc3oc(=O)sc3c2)c(C)c1	0.8	0.9	-4.6	61.0*	-0.7	16.3
CCC(C(=O)OCC(=O)Nc1ccc(Cl)c(S(=O)(=O)N(C)C)c1)c1ccccc1 (stereo not drawn)	0.8	0.9	61.5*	18.0	59.1*	0.9
COc1ccc(CCNC2CC(=O)N(C3CCCCC3)C2=O)cc1OC (stereo not drawn)	1	1	-5.2	-7.6	1.0	17.6
CCCCNC(=O)CSc1nc2ccsc2c(=O)n1C1CCN(C(=O)OCC)CC1	1	1	87.4*	-26.3	-25.4	0.2
N#C/C(=C/c1cccs1)c1nc2ccccc2[nH]1	1	1	85.3*	1.7	-0.2	5.2
O=C(NCc1ccco1)c1cc2cc3ccc(Cl)cc3nc2o1	1	1.1	5.5	2.9	-42.5	0.6
S=C1NCN(Cc2ccco2)CN1CCc1ccccc1	x	x	x	x	-9.9	12.6
COc1ccccc1NS(=O)(=O)c1cccc(NC(=O)c2[nH]c(C)c(C(C)=O)c2C)c1	x	x	x	x	-28.2	-47.1
N#C/C(=C\c1cccs1)C(=O)Nc1ccccn1	x	x	x	x	15.3	-10.4
CC(Oc1ccccc1)C(=O)NNC(=O)c1ccccn1 (stereo not drawn)	0.8	0.8	78.8*	1.7	-9.6	-32.0
COc1ccccc1/C=C/C(=O)c1c2c(c(C)[nH]c1=O)CCCC2	0.7	0.6	77.3*	-13.8	13.6	-1.0
COc1ccccc1NC(=O)CN(c1ccc(C23CC4CC(CC(C4)C2)C3)cc1)S(C)(=O)=O	0.9	0.9	79.3*	52.5	-25.3	x
O=C(COC(=O)c1cccnc1Cl)NCCC1=CCCCC1	0.9	0.9	-4.3	3.4	-19.9	8.7
CC1=CCC(C(=O)O)(C(=O)N/N=C/c2cccs2)C(c2ccc([N+](=O)[O-])cc2)C1 (stereo not drawn)	1	1	-7.2	69.5*	44.0	1.9
CC(=O)c1c(N2CCN(Cc3ccccc3)CC2)nc(=S)n(Cc2ccccc2)c1C	1.5	1.9	63.0*	8.4	12.0	-0.7
Cc1cc(N2CCCC2)nc2ccc(NC(=S)NCCCN3CCC(C)CC3)cc12	1.1	1	100.2*	-8.4	-74.2	8.0
C=CCC1(NCc2ccco2)CCN(CC)CC1	1	1.1	0.3	5.5	-25.4	5.2
Nc1c2c(nc3sc4c(c13)CCCC4)CCCCCC2	0.8	1	55.1*	14.8	-2.2	15.5
O=C(NNC(=O)C1CCCN(c2ncccn2)C1)c1ccncc1 (stereo not drawn)	1.1	1	-7.6	8.3	-8.2	-7.7
CC(=O)c1c(N2CCN(Cc3ccccc3)CC2)nc(=S)n(-c2ccccc2)c1C	1.6	2.1*	-8.2	17.3	3.0	-30.6
CC1(c2ccccc2)CC(C)(C)N(C(=O)C2CCCO2)c2ccccc21 (stereo not drawn)	0.9	0.9	87.0*	41.8	-2.7	x
CSc1nc2ccc(NS(=O)(=O)c3cccc(Cl)c3Cl)cc2s1	0.9	1	-6.5	80.8*	-3.4	2.9
COc1ccc(-c2nn(-c3ccccc3)cc2C(=O)NC(=S)Nc2cc(Cl)ccc2Cl)cc1	x	x	x	x	-21.0	-32.4
O=C(CCN1C(=O)c2ccccc2C1=O)C1=NN[C@@H]2C(=O)N(c3ccc4c(c3)OCCO4)C(=O)[C@H]12	x	x	x	x	22.2	-10.1
SMILES	PMI act	PMI act satM6P	L major viab	WT yeast gro inh	m-calpain inh	Rad51 HR inh
O=C(O)CCNC(=O)CCCn1nnc2ccccc2c1=O	x	x	x	x	20.1	-11.4
CC(=O)Nc1ccc(S(=O)(=O)NC2=C(N3CCN(c4ccc(F)cc4)CC3)C(=O)c3ccccc3C2=O)cc1	1.2	1.6	60.8*	20.7	-129.8	x
C=CCNc1oc(-c2ccc(OC)cc2)nc1C#N	0.9	0.9	-2.7	8.8	-401.5	88.7*
Cc1ccc(OCCCCn2c(CO)nc3ccccc32)cc1	0.9	0.9	56.1*	12.7	-19.5	-3.5
CN(C)S(=O)(=O)c1ccc(Cl)c(C(=O)Nc2ccccc2[N+](=O)[O-])c1	0.9	1	60.8*	1.5	17.2	2.2
COc1cc(-c2ccc(Nc3ccccc3C(=O)O)c(OC)c2)ccc1Nc1ccccc1C(=O)O	x	x	x	x	55.4*	0.1
CC(C(=O)NCC1CCCCC1)N1CCN(S(=O)(=O)c2ccccc2F)CC1 (stereo not drawn)	1	1	1.5	1.2	-7.5	-3.7
COc1ccc(/C=C/C(=O)NC(=S)NNC(=O)c2cccs2)cc1OC	x	x	x	x	-49.4	x
COC(=O)C1C(c2ccc(OC)c(OC)c2)NC(c2ccc(OC)c(OC)c2)C(C(=O)OC)S1(=O)=O (stereo not drawn)	1	1	3.0	-3.0	1.9	-3.3
CN1CCCN(Cc2ccccc2C(F)(F)F)CC1	1	1	2.5	3.0	-2.1	4.3
Cc1cc(C)c(OCC(=O)Nc2ccc3c(c2)OCO3)cc1C	0.9	1	79.6*	2.6	27.2	-6.3
OCC1CCN(Cc2cn(Cc3ccccc3)nc2-c2cc3ccccc3o2)CC1	0.9	0.9	19.0	3.2	12.5	18.3
O=c1[nH][nH]c(-c2ccccc2O)c1C(C[N+](=O)[O-])c1ccccc1 (stereo not drawn)	0.8	0.9	98.3*	-6.1	6.7	2.8
CC(CO)Nc1nc(SCc2ccccc2)nc2sc3c(c12)CCC3 (stereo not drawn)	0.8	0.9	-2.2	75.1*	-35.9	0.4
COC(=O)c1ccc(N/C(=N/S(=O)(=O)c2ccccc2)c2ccccc2)cc1	0.9	0.9	10.6	-2.2	13.8	-1.0
NNC(=O)c1ccc2nc(-c3ccc(Br)cc3)cn2c1	1.1	1.1	54.2*	70.7*	-35.1	18.8
Cc1ccc(C2C3=C(CCCC3=O)N=C3c4ccccc4C(=O)C32)cc1 (stereo not drawn)	0.8	0.8	66.7*	-11.4	-11.7	1.4
CN(C)c1cccc(NC(=O)c2ccco2)c1	1	0.6	1.9	-10.5	17.8	3.1
CC(C)(C)Nc1nc2ccc([N+](=O)[O-])cc2o1	x	x	x	x	-12.5	x
CCc1nc(SCc2nc3ccccc3[nH]2)c2oc3ccccc3c2n1	0.8	0.9	24.0	74.1*	11.4	-1.4
CCCCOc1ncnc2c1[nH]c1ccc(OCC)cc12	0.9	0.9	11.8	46.8	-27.1	-4.0
CN(C)c1ccc(C(c2nnnn2C2CCCCC2)N2CCN(C(=O)c3ccco3)CC2)cc1 (stereo not drawn)	x	x	28.4	x	x	x

Screening data from PubChem.
